# Laboratory results as given in ChEMBL document CHEMBL4350976, “Sequence modification of heptapeptide selected by phage display as homing device for HT-29 colon cancer cells to improve the anti-tumour activity of drug delivery systems” (Eur J Med Chem, 2019).
# Where a SMILES comes first, the peptide text is derived from it. The star is where a group is joined. X1 = COc1cccc2c1C(=O)c1c(O)c3c(c(O)c1C2=O)C[C@@](O)(/C(C)=N/OCC(=O)*)C[C@@H]3O[C@H]1C[C@H](N)[C@H](O)[C@H](C)O1
# Legend:
# [1] = tested on: HT-29; assay: Cytostatic activity against human HT-29 cells preincubated for 24 hrs under serum free condition followed by compound washout and further incubation for 48 hrs in presence of serum by MTT assay; type: functional, cell-based
# Procedure, shortened: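 HT-29 cells were exposed to the compound for 24 h, washed, and kept a further 48 h. Viability was read by MTT. Absorbances were normalized to untreated controls and fitted by nonlinear regression to dose-response curves to give IC50.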
# [2] = Drug uptake in human HT-29 cells at 100 uM incubated for 3 hrs by flow cytometry; type: ADME, cell-based; conditions: ht-29, 3 h
# Procedure, shortened: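 HT-29 cells were exposed to 100 µM conjugate for 3 h. Flow cytometry recorded the percentage of Dau-positive cells and the mean fluorescence intensity, in duplicate.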
# [3] = Retention time of the compound using 0.1% TFA in water and 0.1% TFA in acetonitrile-water (80:20 v/v) as eluents by RP-HPLC analysis; type: physicochemical
# Procedure, shortened: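 Analytical RP-HPLC. Eluent A was 0.1% TFA in water and eluent B was 0.1% TFA in acetonitrile-water (80:20, v/v). Gradient: 0% B held to 5 min, then to 90% B at 50 min. Flow 1 mL/min, detection at 220 nm. The column was a Phenomenex Aeris Peptide XB-C18 (250×4.6 mm, 3.6 μm) or a Nucleosil C18 (5 μm, 100 Å, 250×4.6 mm), depending on the conjugate series.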
SMILES,IC50 [1],Drug uptake [2],Retention time [3],Retention_time [3]
COc1cccc2c1C(=O)c1c(O)c3c(c(O)c1C2=O)C[C@@](O)(/C(C)=N/OCC(=O)N[C@@H](CC(C)C)C(=O)N[C@@H](CCCNC(=N)N)C(=O)N[C@@H](CCCNC(=N)N)C(=O)N[C@@H](Cc1ccc(O)cc1)C(=O)N[C@@H](C)C(=O)N[C@@H](Cc1cnc[nH]1)C(=O)N[C@@H](CC(C)C)C(=O)NCC(=O)N[C@@H](Cc1ccc(O)cc1)C(=O)N[C@@H](C)C(=O)N[C@H](C(N)=O)[C@@H](C)O)C[C@@H]3O[C@H]1C[C@H](N)[C@H](O)[C@H](C)O1 (X1-LRRYAHLGYAT-NH2),> 100 µM,Active,27.7 to 30.4 min,
COc1cccc2c1C(=O)c1c(O)c3c(c(O)c1C2=O)C[C@@](O)(/C(C)=N/OCC(=O)N[C@@H](CC(C)C)C(=O)N[C@@H](CCCNC(=N)N)C(=O)N[C@@H](CCCNC(=N)N)C(=O)N[C@@H](Cc1ccc(O)cc1)C(=O)N[C@H](C(=O)N[C@@H](Cc1cnc[nH]1)C(=O)N[C@@H](CC(C)C)C(=O)N[C@@H](Cc1ccccc1)C(=O)N[C@@H](Cc1ccc(O)cc1)C(=O)N1CCC[C@H]1C(=O)N[C@H](C(N)=O)[C@@H](C)O)C(C)C)C[C@@H]3O[C@H]1C[C@H](N)[C@H](O)[C@H](C)O1 (X1-LRRYVHLFYPT-NH2),10.9 µM,,,31.6 min
COc1cccc2c1C(=O)c1c(O)c3c(c(O)c1C2=O)C[C@@](O)(/C(C)=N/OCC(=O)N[C@@H](CC(C)C)C(=O)N[C@@H](CCCNC(=N)N)C(=O)N[C@@H](CCCNC(=N)N)C(=O)N[C@@H](Cc1ccc(O)cc1)C(=O)N[C@H](C(=O)N[C@@H](Cc1cnc[nH]1)C(=O)N[C@@H](C)C(=O)NCC(=O)N[C@@H](Cc1ccc(O)cc1)C(=O)N[C@@H](C)C(=O)N[C@H](C(N)=O)[C@@H](C)O)C(C)C)C[C@@H]3O[C@H]1C[C@H](N)[C@H](O)[C@H](C)O1 (X1-LRRYVHAGYAT-NH2),> 100 µM,Active,27.2 to 29.9 min,
COc1cccc2c1C(=O)c1c(O)c3c(c(O)c1C2=O)C[C@@](O)(/C(C)=N/OCC(=O)N[C@@H](CC(C)C)C(=O)N[C@@H](CCCNC(=N)N)C(=O)N[C@@H](CCCNC(=N)N)C(=O)N[C@@H](Cc1ccc(O)cc1)C(=O)N[C@H](C(=O)N[C@@H](Cc1cnc[nH]1)C(=O)N[C@@H](CC(C)C)C(=O)N[C@@H](CCC(=O)O)C(=O)N[C@@H](Cc1ccc(O)cc1)C(=O)N[C@@H](C)C(=O)N[C@H](C(N)=O)[C@@H](C)O)C(C)C)C[C@@H]3O[C@H]1C[C@H](N)[C@H](O)[C@H](C)O1 (X1-LRRYVHLEYAT-NH2),29.5 µM,,29.3 to 31.2 min,
COc1cccc2c1C(=O)c1c(O)c3c(c(O)c1C2=O)C[C@@](O)(/C(C)=N/OCC(=O)N[C@@H](CC(C)C)C(=O)N[C@@H](CCCNC(=N)N)C(=O)N[C@@H](CCCNC(=N)N)C(=O)N[C@@H](Cc1ccc(O)cc1)C(=O)N[C@H](C(=O)N[C@@H](Cc1cnc[nH]1)C(=O)N[C@@H](CC(C)C)C(=O)N[C@@H](Cc1ccccc1)C(=O)N[C@@H](Cc1ccc(O)cc1)C(=O)N[C@@H](CO)C(=O)N[C@H](C(N)=O)[C@@H](C)O)C(C)C)C[C@@H]3O[C@H]1C[C@H](N)[C@H](O)[C@H](C)O1 (X1-LRRYVHLFYST-NH2),17.7 µM,,32.1 to 32.9 min,
COc1cccc2c1C(=O)c1c(O)c3c(c(O)c1C2=O)C[C@@](O)(/C(C)=N/OCC(=O)N[C@@H](CC(C)C)C(=O)N[C@@H](CCCNC(=N)N)C(=O)N[C@@H](CCCNC(=N)N)C(=O)N[C@@H](Cc1ccc(O)cc1)C(=O)N[C@H](C(=O)N[C@@H](Cc1cnc[nH]1)C(=O)N[C@@H](CC(C)C)C(=O)N[C@@H](Cc1ccccc1)C(=O)N[C@@H](Cc1ccc(O)cc1)C(=O)N[C@@H](CCCCN)C(=O)N[C@H](C(N)=O)[C@@H](C)O)C(C)C)C[C@@H]3O[C@H]1C[C@H](N)[C@H](O)[C@H](C)O1 (X1-LRRYVHLFYKT-NH2),11.5 µM,,30.5 to 32 min,
COc1cccc2c1C(=O)c1c(O)c3c(c(O)c1C2=O)C[C@@](O)(/C(C)=N/OCC(=O)N[C@@H](CC(C)C)C(=O)N[C@@H](CCCNC(=N)N)C(=O)N[C@@H](CCCNC(=N)N)C(=O)N[C@@H](Cc1ccc(O)cc1)C(=O)N[C@H](C(=O)N[C@@H](C)C(=O)N[C@@H](CC(C)C)C(=O)NCC(=O)N[C@@H](Cc1ccc(O)cc1)C(=O)N[C@@H](C)C(=O)N[C@H](C(N)=O)[C@@H](C)O)C(C)C)C[C@@H]3O[C@H]1C[C@H](N)[C@H](O)[C@H](C)O1 (X1-LRRYVALGYAT-NH2),36.8 µM,Active,29 to 31.7 min,
COc1cccc2c1C(=O)c1c(O)c3c(c(O)c1C2=O)C[C@@](O)(/C(C)=N/OCC(=O)N[C@@H](CC(C)C)C(=O)N[C@@H](CCCNC(=N)N)C(=O)N[C@@H](CCCNC(=N)N)C(=O)N[C@@H](Cc1ccc(O)cc1)C(=O)N[C@H](C(=O)N[C@@H](Cc1cnc[nH]1)C(=O)N[C@@H](CC(C)C)C(=O)N[C@@H](CC(C)C)C(=O)N[C@@H](Cc1ccc(O)cc1)C(=O)N[C@@H](C)C(=O)N[C@H](C(N)=O)[C@@H](C)O)C(C)C)C[C@@H]3O[C@H]1C[C@H](N)[C@H](O)[C@H](C)O1 (X1-LRRYVHLLYAT-NH2),7.5 µM,,31.1 to 33.1 min,
COc1cccc2c1C(=O)c1c(O)c3c(c(O)c1C2=O)C[C@@](O)(/C(C)=N/OCC(=O)N[C@@H](CC(C)C)C(=O)N[C@@H](CCCNC(=N)N)C(=O)N[C@@H](CCCNC(=N)N)C(=O)N[C@@H](Cc1ccc(O)cc1)C(=O)N[C@H](C(=O)N[C@@H](Cc1cnc[nH]1)C(=O)N[C@@H](CC(C)C)C(=O)N[C@@H](CC(N)=O)C(=O)N[C@@H](Cc1ccc(O)cc1)C(=O)N[C@@H](C)C(=O)N[C@H](C(N)=O)[C@@H](C)O)C(C)C)C[C@@H]3O[C@H]1C[C@H](N)[C@H](O)[C@H](C)O1 (X1-LRRYVHLNYAT-NH2),28 µM,,29 to 30.8 min,
COc1cccc2c1C(=O)c1c(O)c3c(c(O)c1C2=O)C[C@@](O)(/C(C)=N/OCC(=O)N[C@H](C(=O)N[C@@H](Cc1cnc[nH]1)C(=O)N[C@@H](CC(C)C)C(=O)NCC(=O)N[C@@H](Cc1ccc(O)cc1)C(=O)N[C@@H](C)C(=O)N[C@H](C(N)=O)[C@@H](C)O)C(C)C)C[C@@H]3O[C@H]1C[C@H](N)[C@H](O)[C@H](C)O1 (X1-VHLGYAT-NH2),,,,26.1 min
COc1cccc2c1C(=O)c1c(O)c3c(c(O)c1C2=O)C[C@@](O)(/C(C)=N/OCC(=O)N[C@@H](CC(C)C)C(=O)N[C@@H](CCCNC(=N)N)C(=O)N[C@@H](CCCNC(=N)N)C(=O)N[C@@H](Cc1ccc(O)cc1)C(=O)N[C@H](C(=O)N[C@@H](Cc1cnc[nH]1)C(=O)N[C@@H](CC(C)C)C(=O)N[C@@H](Cc1ccc(O)cc1)C(=O)N[C@@H](Cc1ccc(O)cc1)C(=O)N[C@@H](C)C(=O)N[C@H](C(N)=O)[C@@H](C)O)C(C)C)C[C@@H]3O[C@H]1C[C@H](N)[C@H](O)[C@H](C)O1 (X1-LRRYVHLYYAT-NH2),38.4 µM,,30.8 to 31.7 min,
COc1cccc2c1C(=O)c1c(O)c3c(c(O)c1C2=O)C[C@@](O)(/C(C)=N/OCC(=O)N[C@@H](CC(C)C)C(=O)N[C@@H](CCCNC(=N)N)C(=O)N[C@@H](CCCNC(=N)N)C(=O)N[C@@H](Cc1ccc(O)cc1)C(=O)N[C@H](C(=O)N[C@@H](Cc1cnc[nH]1)C(=O)N[C@@H](CC(C)C)C(=O)N[C@H](C(=O)N[C@@H](Cc1ccc(O)cc1)C(=O)N[C@@H](C)C(=O)N[C@H](C(N)=O)[C@@H](C)O)[C@@H](C)O)C(C)C)C[C@@H]3O[C@H]1C[C@H](N)[C@H](O)[C@H](C)O1 (X1-LRRYVHLTYAT-NH2),21.7 µM,,,29 min
COc1cccc2c1C(=O)c1c(O)c3c(c(O)c1C2=O)C[C@@](O)(/C(C)=N/OCC(=O)N[C@@H](CC(C)C)C(=O)N[C@@H](CCCNC(=N)N)C(=O)N[C@@H](CCCNC(=N)N)C(=O)N[C@@H](Cc1ccc(O)cc1)C(=O)N[C@H](C(=O)N[C@@H](Cc1cnc[nH]1)C(=O)N[C@@H](CC(C)C)C(=O)N[C@@H](Cc1ccccc1)C(=O)N[C@@H](Cc1ccc(O)cc1)C(=O)N[C@@H](CC(N)=O)C(=O)N[C@H](C(N)=O)[C@@H](C)O)C(C)C)C[C@@H]3O[C@H]1C[C@H](N)[C@H](O)[C@H](C)O1 (X1-LRRYVHLFYNT-NH2),15.4 µM,,,31.8 min
COc1cccc2c1C(=O)c1c(O)c3c(c(O)c1C2=O)C[C@@](O)(/C(C)=N/OCC(=O)N[C@@H](CC(C)C)C(=O)N[C@@H](CCCNC(=N)N)C(=O)N[C@@H](CCCNC(=N)N)C(=O)N[C@@H](Cc1ccc(O)cc1)C(=O)N[C@H](C(=O)N[C@@H](Cc1cnc[nH]1)C(=O)N[C@@H](CC(C)C)C(=O)N[C@@H](Cc1ccccc1)C(=O)N[C@@H](Cc1ccc(O)cc1)C(=O)N[C@@H](CCC(=O)O)C(=O)N[C@H](C(N)=O)[C@@H](C)O)C(C)C)C[C@@H]3O[C@H]1C[C@H](N)[C@H](O)[C@H](C)O1 (X1-LRRYVHLFYET-NH2),54.3 µM,,31.9 to 33.1 min,
COc1cccc2c1C(=O)c1c(O)c3c(c(O)c1C2=O)C[C@@](O)(/C(C)=N/OCC(=O)N[C@@H](CC(C)C)C(=O)N[C@@H](CCCNC(=N)N)C(=O)N[C@@H](CCCNC(=N)N)C(=O)N[C@@H](Cc1ccc(O)cc1)C(=O)N[C@H](C(=O)N[C@@H](Cc1cnc[nH]1)C(=O)N[C@@H](CC(C)C)C(=O)N[C@@H](CCCCN)C(=O)N[C@@H](Cc1ccc(O)cc1)C(=O)N[C@@H](C)C(=O)N[C@H](C(N)=O)[C@@H](C)O)C(C)C)C[C@@H]3O[C@H]1C[C@H](N)[C@H](O)[C@H](C)O1 (X1-LRRYVHLKYAT-NH2),50.3 µM,,28.2 to 30.1 min,
